Source: PubChem (Broad Institute)
Only some compounds are listed: those with a hit (about 3.6% of all), similar ones and a draw of the others.
HSF1 activator: increases HSF-1 driven luciferase reporter signal | activation, % at 9 µM | AID 504408 | NIH3T3-HGL HSF-1 luciferase reporter, MG132, 8 h; 100% = twice DMSO control signal | actives 1.7% (n = 300,000);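 active means mean replicate activation of at least 50% with a set share of replicates each reaching 50%; inconclusive means only one of those two conditions met; inactive means mean below 50% and too few replicates reaching it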;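 further: 0% = median of the neutral control wells and 100% = twice that signal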
SR-BI uptake up: SR-BI HDL lipid transfer activation; activation, % at 12.5 µM; CHO ldlA[mSR-BI] cells, DiI-HDL uptake fluorescence, 3 h; 100 = double the neutral-control signal; actives 0.096% (n = 320,000);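 active means mean replicate activation of at least 60% and every replicate at or above 60%; inconclusive means mean or all-replicate condition met, but not both; inactive means mean below 60% and not all replicates reaching 60%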;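 further: 0% = median plate neutral-control signal and 100% = twice that signal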
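Assay system: LDL receptor-deficient CHO ldlA cells overexpressing murine SR-BI / Medium: BSA-supplemented, HEPES-buffered Ham's F12, pH 7.4 / Probe or stimulus: DiI-labelled HDL at 10 µg/mL final / Timing: compound with DiI-HDL co-incubation, 3 h at 37 °C / Technique: bottom-read cell fluorescence after medium removal, ex 550/em 595 nm / Measure: HDL uptake via cellular fluorescence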
Wnt act: activators of Wnt/beta-catenin signaling. Wnt/beta-catenin reporter cell assay, activator, plate reader. activation, % at 9.35 µM. actives 1.2% (n = 300,000); in the data active means activation above about 30%, passing the limit was not always enough; inconclusive means no clear call, values can overlap the other calls;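 further: 0% = neutral control wells and 100% = positive control wells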
MITF TRPM1 HTS: MITF TRPM1 promoter activation in melanoma cells | AID 588334 | actives 0.75% (n = 300,000) | SK-MEL-5 TRPM1-promoter luciferase, 24 h; % of positive control, neutral wells = 0 | activation, % at 12.5 µM;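 active means mean activation of at least 80% with every replicate also reaching 80%; inconclusive means mean reaches 80% but some replicate falls short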;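 further: 0% = neutral control wells and 100% = parthenolide positive control wells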
SR-BI DiI inh: blocks mouse SR-BI lipid uptake from DiI-HDL. actives 0.96% (n = 320,000). Q61009. ldlA[mSR-BI] CHO cells, DiI-HDL uptake fluorescence, 3 h. inhibition, % at 12.5 µM;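 active means mean replicate inhibition of at least 70% and a set share of replicates each scoring 70 or more; inconclusive means meets just one of the two criteria; inactive means fails both criteria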;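 further: 0% = median of neutral control wells and 100% = median of positive control wells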
Target sequence (Q61009 whole entry, looked up): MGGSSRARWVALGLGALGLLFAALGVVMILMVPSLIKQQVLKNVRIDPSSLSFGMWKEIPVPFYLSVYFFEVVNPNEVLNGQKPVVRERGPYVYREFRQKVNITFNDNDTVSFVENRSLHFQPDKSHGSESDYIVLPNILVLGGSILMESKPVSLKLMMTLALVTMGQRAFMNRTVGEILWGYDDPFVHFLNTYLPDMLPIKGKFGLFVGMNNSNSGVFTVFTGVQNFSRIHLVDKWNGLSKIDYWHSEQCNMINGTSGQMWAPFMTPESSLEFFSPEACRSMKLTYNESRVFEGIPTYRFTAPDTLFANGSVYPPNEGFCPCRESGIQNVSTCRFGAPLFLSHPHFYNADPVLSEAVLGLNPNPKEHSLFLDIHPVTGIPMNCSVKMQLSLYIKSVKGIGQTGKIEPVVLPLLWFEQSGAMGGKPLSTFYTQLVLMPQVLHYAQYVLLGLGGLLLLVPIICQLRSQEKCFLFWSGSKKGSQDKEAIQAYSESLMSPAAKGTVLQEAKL
* hit, by the source's call; ? = inconclusive; . = no result shown.

SMILES	HSF1 activator	SR-BI uptake up	Wnt act	MITF TRPM1 HTS	SR-BI DiI inh
O=C(C[n+]1cccc(C(=O)Nc2ccccc2)c1)c1ccc([N+](=O)[O-])cc1	131.8*	-6.5	2.3	-41.8	6.6
CCOC(=O)c1sc(=NC(=O)c2ccccc2)n(C)c1C	61.3*	-15.0	43.6*	67.9	15.0
CCC(=O)N1CCN(c2ccc(NC(=O)COc3ccc(C)cc3C)cc2)CC1	109.5*	.	-4.7	-9.5	.
COc1ccc(NC(=O)C2(C)CCN2Cc2ccc(OC(F)(F)F)cc2)cc1OC (stereo not given)	.	.	-0.7	.	.
COc1ccc(S(=O)(=O)N2CCC(C)CC2)cc1OC	-5.1	-76.3	-4.2	.	76.3*
COc1ccc(-c2nc3ccccc3[nH]2)cc1	3.5	-10.4	16.7	6.6	10.4
COc1cc(/C=N/Nc2ccccc2[N+](=O)[O-])ccc1OC(=O)c1ccccc1F	2.1	-66.0	-7.5	50.9	66.0
CCCCNC(=O)C1(C)CCCCN1C(=O)c1c(Cl)cccc1Cl (stereo not given)	.	.	4.5	.	.
COc1ccccc1-c1cc(C(F)(F)F)nc(S(=O)(=O)CCCC(=O)Nc2cccnc2Cl)n1	.	25.1	-6.7	-75.2	-25.1
Cc1cc(C(=O)CCC(=O)Nc2cccc(F)c2)c(C)s1	.	.	0.7	.	.
COc1cccc(COC(=O)c2ccc3c(c2)NC(=O)C(C)S3)c1OC (stereo not given)	-81.8	-18.2	-6.3	-1.0	18.2
CC(=O)c1ccc(OCc2cc(C(=O)N(C)C(C)c3nccs3)no2)cc1 (stereo not given)	84.5*	5.1	-2.4	26.9	-5.1
COCCOC(=O)c1c(C)n(C)c2ccc(OC(=O)c3c(OC)cccc3OC)cc12	-7.5	396.6*	-1.5	5.7	-396.6
CN1CCN(C(=O)c2ccc3c(Cl)c4c(nc3c2)CCCC4)CC1	136.1*	3.0	-2.3	3.3	-3.0
CN(C)c1cccc(C(=O)OCCNC(=O)c2cccc(S(=O)(=O)N3CCOCC3)c2)c1	58.8*	-53.6	2.2	-0.7	53.6
O=c1c2ccccc2[nH]c(=S)n1CCC1=CCCCC1	72.7*	-25.2	11.5	19.4	25.2
O=C(Nc1cnc2ccccc2c1)N1CCCCC1	20.1	22.1	.	94.2*	-22.1
CSc1ccccc1OCc1cc(C(=O)NCc2cccc(C)n2)no1	40.3	-5.6	25.8	96.0*	5.6
CN[C@H]1C[C@H]2c3[nH]c4c(-c5ccccc5)cccc4c3CCN2C[C@H]1[C@H](C)O	.	.	-1.4	.	.
Clc1nc2ccccc2cc1/C=N/Nc1nc2ccccc2[nH]1	17.6	-9.5	63.0*	9.0	9.5
CN1CCN(Cn2cc(/C=C/C(=O)c3ccccc3)c3ccccc32)CC1	87.0*	-10.2	.	?	10.2
COc1cccc(N/C(SCc2ccccc2F)=C(/C#N)C(=O)NCc2cccs2)c1	63.4*	-2.9	.	0.9	2.9
Cc1cc(-c2n[nH]c(=S)n2/N=C/C(Cl)=C/c2ccccc2)n[nH]1	49.5	-1.5	16.4	-0.9	1.5
O=C(O)CCSc1ccccn1	7.5	14.5	-0.1	3.1	-14.5
Brc1ccc(/C=N/Nc2ccccn2)cc1	50.0	-1.9	15.9	49.7	1.9
SMILES	HSF1 activator	SR-BI uptake up	Wnt act	MITF TRPM1 HTS	SR-BI DiI inh
CCSc1cc(C)nc2c(-c3ccccc3)cnn12	35.7	-17.8	-2.7	14.8	17.8
CCOC(=O)c1coc(C(=O)OCC)c1C(=O)OCC	.	4.5	-1.7	-3.4	-4.5
c1ccc(SCCOCCN2CCOCC2)cc1	64.3*	26.3	1.0	.	-26.3
O=[N+]([O-])c1cc(/C=N/N2CCN(c3ccccc3)CC2)ccc1Cl	18.9	9.7	-0.2	63.8	-9.7
COc1ccccc1NC(=O)Nc1nc(CC(=O)N2CCN(c3ccccc3F)CC2)cs1	-21.5	-80.3	-1.8	10.4	80.3*
Cc1ccc(/C=N/Nc2ccccn2)s1	39.7	.	19.4	103.7*	.
CC(=O)c1ccc2oc3ccccc3c(=O)c2c1	-1.1	-3.2	11.1	80.2*	3.2
Cc1ccc(C(=O)c2sc3nc4c(cc3c2N)CCC4)cc1	23.1	23.8	32.8*	125.0*	-23.8
CN(C)CCN1CCN(C2CN(Cc3cn(Cc4ccc(Cl)cc4)nn3)S(=O)(=O)C2)CC1 (stereo not given)	.	.	-3.1	.	.
O=C(C=Cc1ccc(O)c(O)c1)NCC(=O)NC(Cc1ccccc1)C(=O)O (stereo not given)	.	.	-3.8	.	.
COc1cccc(NC(=O)NCc2ccccc2F)c1	21.0	24.1	7.2	24.9	-24.1
CCOC(=O)C(C)Sc1ncnc2c1nnn2-c1ccc(F)cc1 (stereo not given)	46.8	13.6	.	5.2	-13.6
